Target: Human immunodeficiency virus type 1 reverse transcriptase (Human immunodeficiency virus 1, UniProt Q72547)
Assay: The compound was tested for the inhibition of human immunodeficiency virus-1 reverse transcriptase(HIV-1 RT).
In short: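 Ki by kinetics: HIV-1 RT p66 at 60 ng/mL with 0.4 μM poly(rA)-oligo(dT), inhibitor, and [3H]TTP varied over 4-20 μM, in pH 8.0 Tris buffer with 6 mM MgCl2, 8 mM DTT, 80 mM KCl. Incubated 37 °C for 30 min, then EDTA quench. 3H incorporation counted on DE-81 paper; Ki taken from double-reciprocal plots.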

| Ki [µM] | SMILES |
| --- | --- |
| 19.1 | Cc1cn([C@H]2C[C@@H](O)[C@@H](OP(=O)(O)NP(=O)(O)NP(=O)(O)O)O2)c(=O)[nH]c1=O |
| 15 | Cc1cn([C@H]2CC[C@@H](OP(=O)(O)NP(=O)(O)OP(=O)(O)O)O2)c(=O)[nH]c1=O |
| 22 | Cc1cn([C@H]2C[C@@H](N=[N+]=[N-])[C@@H](OP(=O)(O)NP(=O)(O)OP(=O)(O)O)O2)c(=O)[nH]c1=O |

Source: ChEMBL document CHEMBL1126051, “New thymidine triphosphate analogue inhibitors of human immunodeficiency virus-1 reverse transcriptase” (J Med Chem, 1992)
